In the library only some 1.5% were active in any assay of this set; here they are far more common.
TPT1 inh = blocks Candida albicans tRNA 2'-phosphotransferase; inhibition, % at 5 µM; hit rate 0.81% among 300,000; recombinant caTPT1, FP RNA substrate dephosphorylation;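 active = inhibition above the mean of all tested compounds plus 3 SD, set per screening campaign, cut at about 24% in these data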;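 also: plate controls were DMSO alone for no effect and ferristatin control at 100 nM for full effect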
Rpn11 inh = blocks the human proteasome subunit Rpn11. O00487. human 26S proteasome, Ub4-pepOG fluorescence polarization; 20S core pre-blocked with epoxomicin. calls only at 20 µM. hit rate 0.59% among 360,000;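 active = inhibition at 20 µM, scaled to each plate's controls, above about 33%, limit read from the data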
HNF4A DNA FP = change in binding of human HNF4 alpha to DNA; AID 1224865; hit rate 0.3% among 360,000; HNF4a-FITC DNA binding, fluorescence polarization, 1 h; activity change, % at 10 µM; P41235; in the data active = activity change above about 30%, passing the limit was not always enough
Target sequence (P41235 whole entry, looked up): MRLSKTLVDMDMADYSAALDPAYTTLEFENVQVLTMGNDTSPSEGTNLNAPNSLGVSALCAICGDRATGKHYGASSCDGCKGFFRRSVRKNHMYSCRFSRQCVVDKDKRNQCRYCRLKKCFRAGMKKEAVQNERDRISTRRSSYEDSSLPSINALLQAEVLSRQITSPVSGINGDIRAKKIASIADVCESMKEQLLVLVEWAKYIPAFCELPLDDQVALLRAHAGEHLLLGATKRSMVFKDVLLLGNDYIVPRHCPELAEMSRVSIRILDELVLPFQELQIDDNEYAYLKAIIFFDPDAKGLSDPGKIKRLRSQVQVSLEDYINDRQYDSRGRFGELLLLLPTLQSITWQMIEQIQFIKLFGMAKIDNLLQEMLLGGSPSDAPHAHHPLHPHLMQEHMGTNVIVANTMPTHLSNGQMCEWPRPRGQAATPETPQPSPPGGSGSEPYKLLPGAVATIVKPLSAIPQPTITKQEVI
CSN inh = CSN deneddylation inhibition. Q92905. inhibition, % at 12.5 µM. hit rate 0.38% among 360,000. AID 651999. Purified CSN, SCF-Nedd8-OG deneddylation, fluorescence polarization;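 active = pattern-corrected inhibition above about 35%, with an unprinted fluorescence ratio check between 0.5 and 1.5, limit read from the data, passing the limit was not always enough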;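 also: 0% = enzyme with substrate and 100% = substrate without enzyme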
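Assay system: HEK293T-derived human Csn5 enzyme; quantity: 0.24 nM enzyme; medium: Tris/NaCl/DTT buffer, pH 7.5; also added: substrate SCFSkp2-Nedd8OG, 10 nM; doses: 12.5 µM compound; schedule: 90 min reaction at room temperature; signal: FP; read-out: % inhibition of substrate cleavage by Csn5; benchmarks: substrate-only high control, full reaction low control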
TPT1 inh confirm = confirmation of Candida albicans TPT1 inhibitors | shares compounds with TPT1 inh | inhibition, % at 5 µM | recombinant caTPT1, fluorescence polarization, RNase T1 coupled | hit rate 74% among 2,400;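 active = inhibition above the primary screen limit, the mean inhibition of all tested compounds plus 3 SD, cut at about 25% in these data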
RNase T1 counter = RNase T1 inhibition in TPT1 counter-screen; shares compounds with TPT1 inh; RNase T1 cleavage, fluorescence polarization, 1536-well; inhibition, % at 5 µM; hit rate 83% among 2,400; AID 2153;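 active = inhibition above the solvent-only control well mean plus 3 SD, limit set per screening run, cut at about 23% in these data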;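 also: plate controls were DMSO wells with enzyme for no effect and wells without RNase T1 for full effect; inhibitors block cleavage so intact labeled substrate keeps polarization high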
Target sequence (P00651 whole entry, looked up): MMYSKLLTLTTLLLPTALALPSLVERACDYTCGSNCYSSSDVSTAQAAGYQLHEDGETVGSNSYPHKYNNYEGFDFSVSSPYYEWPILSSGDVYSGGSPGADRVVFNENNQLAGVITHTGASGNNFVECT
Starred values were filed as active, the others as inactive; i = inactive; / = not tested or not shown.

SMILES | TPT1 inh | Rpn11 inh | HNF4A DNA FP | CSN inh | TPT1 inh confirm | RNase T1 counter
COCCNC(=O)Cn1cc(/C=C2\C(=O)NC(=O)N(c3ccccc3F)C2=O)c2ccccc21 | 27* | i | -1 | -2 | 10 | 19
CN(C)C=C1C(=O)N(C2CCCCC2)C(=O)N(C2CCCCC2)C1=O | 29* | i | 0 | 6 | 43* | 58*
CCC1(Oc2ccccc2)C(=O)NC(=O)NC1=O | / | i | 3 | -3 | / | /
O=c1[nH]c(=O)n(Cc2ccccc2Cl)c(O)c1/C=C1/C=CC=N1 | 29* | i | 5 | 8 | 18 | 23*
CCN(CC)c1ccc(/C=C2\C(=O)NC(=S)N(C)C2=O)o1 | 123* | / | 176 | 146 | 135* | 135*
COc1ccc(CN2Cc3cnnn3-c3ccccc3C2C)cc1 (stereo not given) | / | i | 7 | -1 | / | /
Cc1[nH]nc2ccc(-c3cncc(OC[C@@H](N)Cc4c[nH]c5ccccc45)c3)cc12 | / | i | -2 | 12 | / | /
Cc1ccc(N2C(=O)NC(=O)/C(=C\c3ccc([N+](=O)[O-])o3)C2=O)cc1 | 29* | / | / | / | 50* | 21
CCN(CC)c1ccc(C=C2C(=O)N(C)C(=S)N(C)C2=O)o1 | 93* | / | 147 | 133 | 102* | 112*
COc1ccccc1N1CCN(Cc2cnc(-c3ccccc3)[nH]2)CC1 | 2 | i | -1 | 0 | / | /
O=C1NC(=O)N(c2ccc3c(c2)OCO3)C(=O)/C1=C/c1ccc(N2CCCCC2)o1 | 132* | / | 163 | 141 | 146* | 142*
Cc1ccc(N2C(=O)NC(=O)/C(=C\c3cc(C)n(-c4sc5c(c4C#N)CCCC5)c3C)C2=O)cc1 | 26* | i | -6 | 22 | 36* | 50*
COc1ccc(-n2c(/C=C/c3ccc(O)c(OC)c3)nc3ccccc3c2=O)cc1 | 45* | / | 12 | 14 | 57* | 67*
O=C1NC(=S)N(c2ccc(Br)cc2)C(=O)/C1=C/N1CCN(C(=O)c2ccco2)CC1 | 86* | / | 49* | 57* | 37* | 52*
COC(=O)C1=C(c2cc3ccccc3s2)C[C@@H]2CC[C@H]1N2C(=O)N1CCOCC1 | -1 | i | -1 | -6 | / | /
CCOC(=O)C1CCN(/C=C2/C(=O)NC(=S)N(c3ccccc3F)C2=O)CC1 | 4 | i | -1 | 1 | / | /
CCN1C(=O)/C(=C/c2ccc(N(CC)CC)cc2OC)C(=O)NC1=S | 44* | i | 4 | 15 | 95* | 101*
Cc1ccc(N2C(=O)/C(=C/c3ccc(CN(CCC#N)S(C)(=O)=O)o3)C(=O)NC2=S)cc1 | 36* | i | -7 | 48* | 26* | 37*
O=C(Cn1ncc2c3ccccc3n(Cc3cccc(Cl)c3)c2c1=O)N1CCC2(CC1)OCCO2 | 114* | i | 1 | 10 | 64* | 69*
CCN(CC)c1ccc(/C=C2\C(=O)NC(=S)N(c3ccc(OC)cc3OC)C2=O)o1 | 141* | / | 160 | -6 | 150* | 142*
CN1C(=O)C(=Cc2ccc(N3CCCCC3)o2)C(=O)N(C)C1=S | 85* | / | 133 | 144 | 105* | 111*
CCOC(=O)c1c(NC(=O)c2c(N)n(CCCOC)c3nc4ccccc4nc23)sc2c1CCCC2 | 5 | i | 5 | 1 | / | /
COc1ccc(N2C(=O)/C(=C/c3ccc(N(C)C)o3)C(=O)NC2=S)cc1 | 134* | / | 126 | 24 | 142* | 138*
CCN1C(=O)C(=C2C=C(C)N(Cc3ccco3)C(C)=C2)C(=O)N(CC)C1=S | 3 | i | 4 | 2 | / | /
COc1ccc(OC)c(C(O)C2CCCCN2)c1 (stereo not given) | -3 | i | -4 | 1 | / | /
SMILES | TPT1 inh | Rpn11 inh | HNF4A DNA FP | CSN inh | TPT1 inh confirm | RNase T1 counter
COC(=O)C1=Nc2ccccc2/C1=C\c1c(O)n(-c2ccc(Br)cc2)c(=O)[nH]c1=O | 27* | i | 3 | 5 | 33* | 44*
c1ccc(-c2ccc(-c3n(-c4ccccn4)c4ccccc4[n+]3-c3ccccn3)cc2)cc1 | / | i | 0 | -8 | / | /
O=C1OC(c2ccc([N+](=O)[O-])cc2)=N/C1=C/N1CC2CC(C1)c1cccc(=O)n1C2 (stereo not given) | 34* | i | 3 | -1 | 42* | 54*
CCN1C(=O)C(=C/C=C/c2ccco2)C(=O)N(CC)C1=S | 81* | / | 98 | 162 | 100* | 104*
O=C1NC(=S)N(c2ccc(F)cc2)C(=O)/C1=C/c1ccccc1O | -2 | i | 6 | -1 | / | /
COC(=O)C1=Nc2ccccc2/C1=C\c1c(O)n(-c2ccc(OC)cc2)c(=O)[nH]c1=O | 11 | i | 3 | 4 | / | /
COc1cccc(-n2c(/C=C/c3ccccn3)nc3ccccc3c2=O)c1 | / | i | -4 | 6 | / | /
Cc1cc(C)c(Cn2c(C(=O)O)c(C=O)c3ccccc32)c(C)c1 | 53* | / | 106 | 95 | 118* | 120*
O=c1[nH]c(=S)n(C2CC2)c(O)c1C=Nc1cccc(C(F)(F)F)c1 | 4 | / | 0 | 6 | / | /
COc1cccc(-n2c(/C=C/c3ccc(O)c(O)c3)nc3ccccc3c2=O)c1 | 55* | / | 57* | 32 | 65* | 68*
Cc1ccc(/C=C2/C(=O)NC(=O)N(CCc3ccc(F)cc3)C2=O)o1 | 27* | i | 1 | 7 | 6 | 14
CC(C)c1ccc(N2C(=O)NC(=O)/C(=C\c3cnc(-c4ccccc4)nc3)C2=O)cc1 | 15 | i | -1 | 7 | / | /
COc1ccc(N2C(=O)NC(=O)/C(=C\c3cn(C)c4ccccc34)C2=O)cc1 | 67* | / | 108* | 14 | 68* | 71*
Cc1ccccc1N1C(=O)NC(=O)/C(=C\c2ccc3c(c2)CCCN3Cc2ccccc2)C1=O | 61* | / | 0 | 20 | 154* | 145*
CC(C)c1ccc(N2C(=O)NC(=O)/C(=C\C=C\c3ccco3)C2=O)cc1 | 130* | / | / | / | 110* | 106*
Cc1cc(/C=C2\C(=O)NC(=O)N(c3cccc(F)c3)C2=O)c(C)n1-c1cc(C(=O)O)cc(C(=O)O)c1 | 11 | i | -22 | 13 | / | /
CCCCn1c(=O)c(C=Nc2cccnc2Cl)c(O)n(CCCCl)c1=O | 30* | i | -2 | 11 | 9 | 14
O=C(Nc1ccc(Cl)cc1)Nc1nccs1 | -4 | i | 1 | 1 | / | /
COc1ccc(N2C(=O)NC(=O)/C(=C\c3cn(CC(=O)N4CCOCC4)c4ccccc34)C2=O)c(OC)c1 | 12 | i | 2 | 1 | / | /
COc1ccc(N2C(=O)/C(=C/c3cccs3)C(=O)NC2=S)cc1 | 2 | i | 1 | 0 | / | /
COC(=O)Cn1cc(/C=C2\C(=O)NC(=O)N(c3ccc(OC)cc3)C2=O)c2ccccc21 | 25* | i | -1 | 0 | -13 | 4
Cc1ccccc1N1C(=O)CC(=O)N(c2ccccc2C)C1=O | 31* | i | 4 | -4 | 15 | 22*

Screening results (PubChem)
